Source: the M2OR odorant receptor database

Experiments:
Conditions in all cases: stereoisomer not certain
OR51E1 (Homo sapiens) = molecular target: T1, OR51E1 (Homo sapiens) (UniProt Q8TCB6)
T1 sequence (whole entry): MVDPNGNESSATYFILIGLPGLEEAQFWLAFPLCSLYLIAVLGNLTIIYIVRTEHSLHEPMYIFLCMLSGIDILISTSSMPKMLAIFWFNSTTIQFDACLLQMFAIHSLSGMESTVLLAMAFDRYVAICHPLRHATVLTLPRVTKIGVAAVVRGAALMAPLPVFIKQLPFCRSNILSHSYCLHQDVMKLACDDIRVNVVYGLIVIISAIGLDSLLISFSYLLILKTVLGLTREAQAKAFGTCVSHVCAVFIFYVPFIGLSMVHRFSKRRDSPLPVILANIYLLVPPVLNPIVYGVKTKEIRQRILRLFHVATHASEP
In short: (§1)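 Assay methods differ from source to source, frequently being transient luciferase assays in mammalian cell lines. For each receptor–molecule pair, the label responsive (active) applies when the original authors judged the measured signal statistically different from baseline, and non-responsive (inactive) applies otherwise.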

OR51E2 (Homo sapiens) = molecular target: T2, OR51E2 (Homo sapiens) (UniProt Q9H255)
T2 sequence (whole entry): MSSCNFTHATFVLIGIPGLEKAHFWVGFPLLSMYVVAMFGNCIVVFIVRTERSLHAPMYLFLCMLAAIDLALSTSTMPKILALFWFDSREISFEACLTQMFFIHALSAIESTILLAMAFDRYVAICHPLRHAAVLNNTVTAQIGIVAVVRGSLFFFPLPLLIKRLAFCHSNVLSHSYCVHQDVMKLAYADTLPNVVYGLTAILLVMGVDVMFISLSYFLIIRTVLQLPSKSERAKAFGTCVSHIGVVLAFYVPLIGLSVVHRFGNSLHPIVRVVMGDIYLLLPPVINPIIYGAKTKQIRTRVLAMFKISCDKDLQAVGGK
In short: as §1

OR51L1 (Homo sapiens) = molecular target: T3, OR51L1 (Homo sapiens) (UniProt Q8NGJ5)
T3 sequence (whole entry): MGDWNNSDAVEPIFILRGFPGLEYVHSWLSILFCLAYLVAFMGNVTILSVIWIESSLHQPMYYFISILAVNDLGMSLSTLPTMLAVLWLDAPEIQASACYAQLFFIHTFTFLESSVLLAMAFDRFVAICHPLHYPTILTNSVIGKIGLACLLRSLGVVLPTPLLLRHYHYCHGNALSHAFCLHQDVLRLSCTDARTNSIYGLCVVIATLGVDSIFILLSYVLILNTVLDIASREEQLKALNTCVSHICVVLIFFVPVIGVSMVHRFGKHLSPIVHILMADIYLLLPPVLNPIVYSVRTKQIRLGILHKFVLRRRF
In short: as §1

OR51D1 (Homo sapiens) = molecular target: T4, OR51D1 (Homo sapiens) (UniProt Q8NGF3)
T4 sequence (whole entry): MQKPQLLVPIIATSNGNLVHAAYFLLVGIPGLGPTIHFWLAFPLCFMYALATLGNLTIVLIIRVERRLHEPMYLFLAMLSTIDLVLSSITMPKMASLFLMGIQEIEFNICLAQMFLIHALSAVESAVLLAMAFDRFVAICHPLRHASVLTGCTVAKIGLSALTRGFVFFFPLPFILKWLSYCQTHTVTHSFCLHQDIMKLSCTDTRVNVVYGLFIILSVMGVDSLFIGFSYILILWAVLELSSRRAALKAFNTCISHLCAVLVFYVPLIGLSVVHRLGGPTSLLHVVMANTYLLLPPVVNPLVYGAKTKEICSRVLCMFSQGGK
In short: as §1

OR51F1 (Homo sapiens) = molecular target: T5, OR51F1 (Homo sapiens) (UniProt A6NGY5)
T5 sequence (whole entry): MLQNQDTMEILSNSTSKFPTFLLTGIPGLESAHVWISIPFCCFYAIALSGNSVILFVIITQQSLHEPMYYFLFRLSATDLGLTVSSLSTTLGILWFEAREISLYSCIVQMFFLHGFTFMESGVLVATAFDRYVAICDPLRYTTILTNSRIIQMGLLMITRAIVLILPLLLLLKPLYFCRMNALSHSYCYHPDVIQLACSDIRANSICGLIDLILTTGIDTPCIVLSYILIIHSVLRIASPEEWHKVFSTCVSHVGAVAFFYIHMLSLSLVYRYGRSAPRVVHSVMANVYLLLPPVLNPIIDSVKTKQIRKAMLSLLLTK
In short: as §1

OR51F2 (Homo sapiens) = molecular target: T6, OR51F2 (Homo sapiens) (UniProt Q8NH61)
T6 sequence (whole entry): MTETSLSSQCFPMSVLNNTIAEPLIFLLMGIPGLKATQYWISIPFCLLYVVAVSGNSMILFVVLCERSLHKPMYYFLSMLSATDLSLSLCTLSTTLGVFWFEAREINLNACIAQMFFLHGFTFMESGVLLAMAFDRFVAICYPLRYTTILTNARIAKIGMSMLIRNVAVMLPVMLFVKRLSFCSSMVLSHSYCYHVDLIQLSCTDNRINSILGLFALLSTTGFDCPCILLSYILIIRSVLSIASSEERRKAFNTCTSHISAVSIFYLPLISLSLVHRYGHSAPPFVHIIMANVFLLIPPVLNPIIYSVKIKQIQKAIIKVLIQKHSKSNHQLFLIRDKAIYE
In short: as §1

OR51G1 (Homo sapiens) = molecular target: T7, OR51G1 (Homo sapiens) (UniProt Q8NGK1)
T7 sequence (whole entry): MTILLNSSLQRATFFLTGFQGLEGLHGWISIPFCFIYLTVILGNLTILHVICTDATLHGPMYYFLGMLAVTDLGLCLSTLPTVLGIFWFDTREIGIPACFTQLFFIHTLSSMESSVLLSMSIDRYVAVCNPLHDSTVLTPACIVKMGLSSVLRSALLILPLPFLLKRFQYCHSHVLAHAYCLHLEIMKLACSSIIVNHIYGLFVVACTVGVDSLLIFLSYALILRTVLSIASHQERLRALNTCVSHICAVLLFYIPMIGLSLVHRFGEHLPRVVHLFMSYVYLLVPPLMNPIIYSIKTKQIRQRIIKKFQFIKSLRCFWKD
In short: as §1

OR51G2 (Homo sapiens) = molecular target: T8, OR51G2 (Homo sapiens) (UniProt Q8NGK0)
T8 sequence (whole entry): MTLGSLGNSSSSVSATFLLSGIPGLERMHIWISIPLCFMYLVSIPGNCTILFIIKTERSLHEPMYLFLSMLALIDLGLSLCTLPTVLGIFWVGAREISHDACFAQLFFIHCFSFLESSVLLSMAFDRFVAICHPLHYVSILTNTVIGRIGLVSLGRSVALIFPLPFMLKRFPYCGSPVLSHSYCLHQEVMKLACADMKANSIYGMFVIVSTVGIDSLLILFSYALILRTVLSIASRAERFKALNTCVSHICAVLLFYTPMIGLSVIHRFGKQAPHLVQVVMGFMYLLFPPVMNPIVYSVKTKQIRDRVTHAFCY
In short: as §1

OR51I1 (Homo sapiens) = molecular target: T9, OR51I1 (Homo sapiens) (UniProt Q9H343)
T9 sequence (whole entry): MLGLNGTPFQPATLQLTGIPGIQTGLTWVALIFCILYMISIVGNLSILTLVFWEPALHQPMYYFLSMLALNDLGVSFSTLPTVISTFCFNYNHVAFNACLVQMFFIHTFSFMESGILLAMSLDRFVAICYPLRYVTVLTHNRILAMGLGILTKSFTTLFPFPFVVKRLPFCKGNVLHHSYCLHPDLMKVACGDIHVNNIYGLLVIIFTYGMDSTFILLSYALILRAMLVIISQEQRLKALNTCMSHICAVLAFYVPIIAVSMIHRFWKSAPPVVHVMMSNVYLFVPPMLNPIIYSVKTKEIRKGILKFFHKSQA
In short: as §1

OR51I2 (Homo sapiens) = molecular target: T10, OR51I2 (Homo sapiens) (UniProt Q9H344)
T10 sequence (whole entry): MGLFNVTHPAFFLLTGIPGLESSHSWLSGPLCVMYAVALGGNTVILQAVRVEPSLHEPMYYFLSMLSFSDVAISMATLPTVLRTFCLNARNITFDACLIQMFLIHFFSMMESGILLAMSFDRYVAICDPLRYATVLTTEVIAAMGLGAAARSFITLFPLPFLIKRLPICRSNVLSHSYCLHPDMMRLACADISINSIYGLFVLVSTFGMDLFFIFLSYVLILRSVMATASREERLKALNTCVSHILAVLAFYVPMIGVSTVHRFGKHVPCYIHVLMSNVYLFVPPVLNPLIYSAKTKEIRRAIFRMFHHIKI
In short: as §1

OR51J1 (Homo sapiens) = molecular target: T11, OR51J1 (Homo sapiens) (UniProt Q9H342)
T11 sequence (whole entry): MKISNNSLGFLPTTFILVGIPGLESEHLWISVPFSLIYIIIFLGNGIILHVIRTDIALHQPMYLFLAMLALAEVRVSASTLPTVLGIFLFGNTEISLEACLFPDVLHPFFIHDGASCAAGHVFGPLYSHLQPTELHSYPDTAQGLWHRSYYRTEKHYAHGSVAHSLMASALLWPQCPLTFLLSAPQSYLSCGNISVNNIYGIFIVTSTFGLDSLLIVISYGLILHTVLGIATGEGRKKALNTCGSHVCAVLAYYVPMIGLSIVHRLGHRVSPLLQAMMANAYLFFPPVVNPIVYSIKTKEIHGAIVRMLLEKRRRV
In short: as §1

OR51M1 (Homo sapiens) = molecular target: T12, OR51M1 (Homo sapiens) (UniProt Q9H341)
T12 sequence (whole entry): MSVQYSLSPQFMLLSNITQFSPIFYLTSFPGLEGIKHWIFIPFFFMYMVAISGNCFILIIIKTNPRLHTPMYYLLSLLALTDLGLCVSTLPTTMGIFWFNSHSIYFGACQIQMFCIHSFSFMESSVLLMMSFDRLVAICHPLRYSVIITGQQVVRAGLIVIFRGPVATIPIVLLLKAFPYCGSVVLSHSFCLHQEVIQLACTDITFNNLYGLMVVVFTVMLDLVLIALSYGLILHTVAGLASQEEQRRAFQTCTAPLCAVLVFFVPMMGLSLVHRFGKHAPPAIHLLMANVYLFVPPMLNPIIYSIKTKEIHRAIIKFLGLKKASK
In short: as §1

OR51Q1 (Homo sapiens) = molecular target: T13, OR51Q1 (Homo sapiens) (UniProt Q8NH59)
T13 sequence (whole entry): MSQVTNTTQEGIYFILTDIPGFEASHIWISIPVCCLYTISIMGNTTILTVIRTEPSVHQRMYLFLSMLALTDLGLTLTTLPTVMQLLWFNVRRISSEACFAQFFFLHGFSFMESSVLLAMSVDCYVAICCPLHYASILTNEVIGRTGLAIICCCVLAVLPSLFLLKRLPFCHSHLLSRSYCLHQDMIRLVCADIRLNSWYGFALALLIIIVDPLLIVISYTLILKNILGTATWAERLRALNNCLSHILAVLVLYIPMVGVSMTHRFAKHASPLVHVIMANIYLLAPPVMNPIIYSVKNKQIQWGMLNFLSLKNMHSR
In short: as §1

OR51S1 (Homo sapiens) = molecular target: T14, OR51S1 (Homo sapiens) (UniProt Q8NGJ8)
T14 sequence (whole entry): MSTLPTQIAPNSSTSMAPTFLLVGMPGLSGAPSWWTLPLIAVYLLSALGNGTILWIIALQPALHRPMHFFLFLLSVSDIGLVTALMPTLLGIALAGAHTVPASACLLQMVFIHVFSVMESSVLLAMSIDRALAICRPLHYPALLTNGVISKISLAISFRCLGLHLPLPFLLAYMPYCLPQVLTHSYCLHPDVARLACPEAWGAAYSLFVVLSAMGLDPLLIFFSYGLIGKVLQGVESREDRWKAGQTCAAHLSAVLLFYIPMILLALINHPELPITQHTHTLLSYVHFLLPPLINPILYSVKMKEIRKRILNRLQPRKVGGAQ
In short: as §1

OR51T1 (Homo sapiens) = molecular target: T15, OR51T1 (Homo sapiens) (UniProt Q8NGJ9)
T15 sequence (whole entry): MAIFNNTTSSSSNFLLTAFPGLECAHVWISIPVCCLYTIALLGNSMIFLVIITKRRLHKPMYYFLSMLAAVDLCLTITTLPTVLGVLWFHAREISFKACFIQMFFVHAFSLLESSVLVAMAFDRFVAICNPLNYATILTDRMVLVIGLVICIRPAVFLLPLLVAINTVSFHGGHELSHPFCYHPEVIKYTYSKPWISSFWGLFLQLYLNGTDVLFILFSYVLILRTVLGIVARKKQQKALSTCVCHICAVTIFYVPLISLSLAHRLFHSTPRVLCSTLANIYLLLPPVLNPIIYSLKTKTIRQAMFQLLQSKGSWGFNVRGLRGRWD
In short: as §1

OR51V1 (Homo sapiens) = molecular target: T16, OR51V1 (Homo sapiens) (UniProt Q9H2C8)
T16 sequence (whole entry): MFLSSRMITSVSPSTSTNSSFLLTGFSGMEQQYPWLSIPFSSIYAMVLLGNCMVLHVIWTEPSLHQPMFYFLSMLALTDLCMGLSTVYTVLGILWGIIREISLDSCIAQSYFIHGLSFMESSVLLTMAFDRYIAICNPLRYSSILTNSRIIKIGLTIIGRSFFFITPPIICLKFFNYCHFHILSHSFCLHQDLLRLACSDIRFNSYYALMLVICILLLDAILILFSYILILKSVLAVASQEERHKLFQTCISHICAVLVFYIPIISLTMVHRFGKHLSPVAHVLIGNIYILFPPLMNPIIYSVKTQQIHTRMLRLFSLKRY
In short: as §1

OR52A1 (Homo sapiens) = molecular target: T17, OR52A1 (Homo sapiens) (UniProt Q9UKL2)
T17 sequence (whole entry): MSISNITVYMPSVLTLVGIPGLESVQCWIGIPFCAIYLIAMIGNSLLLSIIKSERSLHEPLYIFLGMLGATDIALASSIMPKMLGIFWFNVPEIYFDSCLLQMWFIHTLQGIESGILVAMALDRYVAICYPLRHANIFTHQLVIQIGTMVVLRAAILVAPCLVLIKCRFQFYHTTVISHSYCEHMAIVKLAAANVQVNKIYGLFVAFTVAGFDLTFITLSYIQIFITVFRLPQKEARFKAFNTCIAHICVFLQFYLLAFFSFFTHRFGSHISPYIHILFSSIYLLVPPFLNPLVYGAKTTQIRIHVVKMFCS
In short: as §1

OR52A4P (Homo sapiens) = molecular target: T18, OR52A4P (Homo sapiens) (UniProt A6NMU1)
T18 sequence (whole entry): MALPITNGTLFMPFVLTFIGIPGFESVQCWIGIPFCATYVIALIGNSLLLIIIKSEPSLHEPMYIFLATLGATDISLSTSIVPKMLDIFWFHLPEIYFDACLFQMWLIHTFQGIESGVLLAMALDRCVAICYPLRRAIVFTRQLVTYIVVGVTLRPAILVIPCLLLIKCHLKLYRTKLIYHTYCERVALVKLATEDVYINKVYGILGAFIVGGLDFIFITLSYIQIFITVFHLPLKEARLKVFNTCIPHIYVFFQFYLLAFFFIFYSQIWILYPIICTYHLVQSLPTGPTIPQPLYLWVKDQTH
In short: as §1

Measured: odorant receptor agonist call

CC(=O)Oc1ccccc1
inactive: OR51E1 (Homo sapiens) | OR51E2 (Homo sapiens) | OR51L1 (Homo sapiens)

CCCCCCCCCC(=O)[O-].[H+]
inactive: OR51E1 (Homo sapiens) | OR51E2 (Homo sapiens) | OR51L1 (Homo sapiens)

CC(CO)CS (centres undefined)
inactive: all assays above
